Screens deposited in PubChem by several laboratories.
Most compounds without a hit are left out; they make up all but 2% or so of the library.
TAG inh = inhibitors of triacylglycerol accumulation, primary screen, cell-based, uHTS, fluorescence, H9c2 | H9c2 cells, Nile Red lipid (TAG) fluorescence; cells loaded with 200 µM oleic acid | inhibition, % at 12.5 µM | 230,000 compounds, 0.66% hits;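 active means pattern-corrected inhibition of lipid staining of at least 50% with the nuclear-stain viability signal not falling by more than 50%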;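 further: 0% = DMSO wells and 100% = triacsin C control wells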
GRK2 aptamer HTS = compounds blocking aptamer binding on GRK2 – biochemical, human GRK2, bead flow cytometry, HTS, primary screen; inhibition of aptamer binding, % at 10 µM; FAM-aptamer displacement from GRK2; 330,000 compounds, 0.59% hits; AID 488847, 2010; Beta-adrenergic receptor kinase 1 (Homo sapiens), P25098;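 active means inhibition of aptamer binding above 40%, roughly 3 SD of noise, on plates passing a quality check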;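 further: median bead fluorescence of bound FAM aptamer so fluorescent compounds give negative values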
Hep lipid drop = inhibitors of hepatocyte lipid droplet formation, primary screen, imaging, high-throughput imaging, BODIPY stain. AML12 mouse hepatocytes, oleate lipid droplets. inhibition, % at 6.5 µM. 240,000 compounds, 0.4% hits. AID 1656, 2009;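 active means lipid droplet intensity inhibited by at least 50%, with more than 500 cells counted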
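Assay system: AML12 hepatocytes (mouse); Probe or stimulus: oleic acid at 100 µM to induce lipid droplet formation; Dosing: compound at 6.5 µM only; Schedule: compound with oleate, overnight; Detection: fluorescence imaging, 20x objective, two fields per well; Measure: % inhibition of lipid droplet signal.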
B2AR ag = beta2AR agonists driving receptor internalization, primary screen, cell-based, FAP fluorogen, flow cytometry; Am2.2-beta2AR cells; response, % (no concentration beside the values); 340,000 compounds, 0.43% hits; Beta-2 adrenergic receptor (Homo sapiens), P07550; AID 504454, 2011;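 active means response above a set limit, near 3 SD of response in nonfluorescent compounds, cut at about 42% in these data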
Arrestin-AP2 inh = inhibitors of beta-arrestin/AP2 binding, primary screen, biochemical, GPCR trafficking, flow cytometry; beta-arrestin 1 C-terminal peptide binding to AP2 beta2-adaptin appendage (human); FITC-arrestin peptide / GST-AP2 beads; AP2 beta2 appendage carries R879A mutation; inhibition, % at 10 µM; 340,000 compounds, 0.31% hits;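 active means inhibition above a set limit, near 3 SD of compounds lacking own fluorescence, cut at about 54% in these data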;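 further: plate controls were DMSO wells for no effect and 5 µM unlabelled arrestin peptide for full effect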
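system = GST-tagged AP2 beta2-adaptin appendage (R879A) on 4 µm glutathione beads | reagent = FITC-labelled arrestin peptide probe, 50 nM final | schedule = compound with beads 12 min RT, then probe 1 h RT | signal = HyperCyt-sampled flow cytometry, FL1 channel, ex 488/em 535 nm | read-out = percent response from loss of bead-bound FITC fluorescence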
NTR1 agonist = agonists of human NTR1, primary screen, imaging, U2OS cells, beta-arrestin-GFP, high content; Neurotensin receptor type 1 (Homo sapiens), P30989; NTR1-U2OS beta-arrestin-GFP spot imaging, agonist mode; activation, % at 20 µM; 330,000 compounds, 0.17% hits;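 active means activation at or above 40% of the spot to cytoplasm intensity ratio, with at least 20 cells analyzed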;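 further: 0% = DMSO without peptide and 100% = 100 nM NTR1 peptide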
Starred values were filed as active, the others as inactive; . = not tested or not shown.

SMILES | TAG inh | GRK2 aptamer HTS | Hep lipid drop | B2AR ag | Arrestin-AP2 inh | NTR1 agonist
COc1cccc(-c2nc(CS(=O)(=O)CC(=O)N3CCOCC3)c(C)o2)c1 | . | 0.0 | -15.2 | -0.2 | 10.6 | -0.4
O=C(N/N=C/c1ccccc1)c1ccc(N2CCCC2=O)cc1 | . | 3.0 | . | 63.7* | 4.0 | 0.7
CCOc1ccc(CCN2C(=S)N([C@@H](CC(C)C)CN3CCCC3CN3C(=S)NC[C@@H]3Cc3ccc(O)cc3)C[C@@H]2CC(C)C)cc1 (some centres not stated) | -29.7 | . | . | -11.1 | -4.6 | .
CC(C)(C)C1CCc2c(C(=O)NNC(=O)/C=C/C(=O)O)csc2C1 (configuration not stated) | -3.1 | 2.0 | 3.9 | 47.8* | 11.7 | 0.2
O=C(CN1CC(=O)Oc2ccccc21)OCC(=O)c1cccc(Br)c1 | -4.7 | 5.0 | . | -1.4 | 58.3* | -1.9
COc1ccccc1/C=C/C(=C1/C(=O)N(c2ccccc2)N=C1C)c1ccc(C)cc1 | . | 3.0 | 52.6* | -4.8 | 2.8 | 5.4
Cc1ccc(S(=O)(=O)CC(=O)N(CCCN2CCOCC2)c2nc3c(F)cccc3s2)cc1 | 4.6 | 2.0 | . | 5.6 | 3.4 | 0.7
CNC[C@H](CC1CCCCC1)NC[C@H](Cc1ccccc1)NCCC12CC3CC(CC(C3)C1)C2 | 139.0 | 0.0 | 21.9 | 51.6* | 11.4 | 5.0
CCOC(=O)CS(=O)(=O)c1nc(-c2ccccc2)cc(C(F)(F)F)n1 | 21.1 | 0.0 | . | 109.0* | 7.4 | 1.6
C#CCNC(=O)c1ccc2sc([C@H]3C[C@H](O)[C@@H](CO)O3)nc2c1 | -5.7 | . | . | . | . | .
CC1(c2ccc3ccccc3c2)NC(=O)N(CC(=O)Nc2ncccc2O)C1=O (configuration not stated) | 12.6 | 7.0 | . | -3.2 | 19.9 | 3.2
Cc1ccc(C)n1-c1ccc(C(=O)O)cc1 | . | 82.0* | . | . | . | -0.3
CN=c1scc(-c2cccs2)n1/N=C/c1ccc(O)c(O)c1O | 17.2 | 8.0 | 17.5 | 105.7* | 5.3 | 8.9
O=C(COC(=O)c1ccc(Cl)cc1)NCC1CCCCC1 | 12.5 | 0.0 | . | 2.8 | -4.2 | 1.5
CN(CCCNC(=O)C1CCC(=O)N1Cc1ccccc1Cl)c1ccccc1 (configuration not stated) | . | 2.0 | . | 1.2 | 6.0 | -0.4
Cc1ccccc1N1CCN(C2=NC(=O)/C(=C/c3cn[nH]c3-c3ccccc3)S2)CC1 | . | 6.0 | -0.9 | 47.9* | -0.3 | 2.8
O=C(/C=C/c1ccncc1)c1ccc(NC(=O)c2ccccc2F)cc1 | . | 0.0 | -12.8 | 51.0* | -5.6 | .
CC(C)(C)OC(=O)C[C@H]1C/C=C\C[C@@H](CC(=O)N[C@@H](CO)Cc2ccccc2)C(=O)NC[C@H](c2ccccc2)OC1=O | 6.7 | 4.0 | . | -6.1 | 6.6 | 0.6
O=C(c1ccco1)N1CCN(C(=O)c2cc(-c3ccncc3)nc3ccc(Br)cc23)CC1 | 3.3 | 5.0 | . | 4.9 | 1.0 | -0.6
O=C(NC1CCCCC1)C(c1ccc2ncccc2c1)N(Cc1ccc2c(c1)OCO2)C(=O)c1ccc2c(c1)OCCO2 (configuration not stated) | . | 1.0 | -8.6 | -8.4 | 2.6 | 2.9
COC(=O)/C=C\C(C#N)(C#N)N=Cc1ccc(OC)cc1 | 11.3 | . | . | 47.1* | 24.1 | .
COc1ccc([N+](=O)[O-])cc1NC(=O)CS(=O)(=O)c1ccc(C)cc1 | 0.2 | 1.0 | . | 2.6 | 4.6 | -1.3
COC(=O)Cc1nnc(Nc2cccc(C)c2)c2ccccc12 | -2.8 | 3.0 | -11.6 | 5.2 | 6.5 | -1.0
COc1ccc2nc(-c3ccccn3)[nH]c2c1 | 69.9* | 0.0 | 11.4 | -4.3 | -7.5 | 0.9
CN1c2ccccc2C(O)=C(C(=S)Nc2ccc(Cl)cc2)S1(=O)=O | -8.6 | 61.0* | 5.1 | 4.8 | 24.7 | -1.9
CNC(CC(=O)c1ccc([N+](=O)[O-])cc1)C(Cl)(Cl)Cl (configuration not stated) | 3.5 | 1.0 | 7.5 | 91.0* | -5.6 | .
CS(=O)(=O)c1nc(-c2ccc(F)cc2)cc(C(F)(F)F)n1 | 77.7 | . | -10.9 | 72.8* | 13.1 | .
